The results in this text go back to ChEMBL document CHEMBL1130122, “Synthesis, biological evaluation, and structure-activity relationships of 3-acylindole-2-carboxylic acids as inhibitors of the cytosolic phospholipase A2” (J Med Chem, 1997).

What is called IC50 is the midpoint of a concentration-inhibition curve. As usually defined, the inhibition is the change of the read-out against control, counted positive when it falls.

One assay is filed under the species Bos taurus. Put plainly: The cell lytic potency at a compound concentration of 33 uM in bovine platelets was determined. The class given is functional. Summed up: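 Turbidimetric lysis assay in bovine platelets. ETYA, then compound or DMSO solvent, then platelet suspension and CaCl2 at 37 °C. The suspension was diluted with PBS and absorbance read at 800 nm; lysis lowers absorbance. Platelets were stored at +4 °C and used within 36 h of isolation.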

The test system of assay [1] is Cytosolic phospholipase A2 (Bos taurus). The assay is described as follows: Inhibitory activity against cPLA2 (cytosolic Phospholipase A2) by measuring the calcium ionophore A-23,187-induced arachidonic acid release from bovine platelets; Not active at highest conc tested 33 uM.
Assay [2] concerns the target T1, Cytosolic phospholipase A2 (Bos taurus, UniProt A4IFJ5).
T1 sequence (A4IFJ5 whole entry): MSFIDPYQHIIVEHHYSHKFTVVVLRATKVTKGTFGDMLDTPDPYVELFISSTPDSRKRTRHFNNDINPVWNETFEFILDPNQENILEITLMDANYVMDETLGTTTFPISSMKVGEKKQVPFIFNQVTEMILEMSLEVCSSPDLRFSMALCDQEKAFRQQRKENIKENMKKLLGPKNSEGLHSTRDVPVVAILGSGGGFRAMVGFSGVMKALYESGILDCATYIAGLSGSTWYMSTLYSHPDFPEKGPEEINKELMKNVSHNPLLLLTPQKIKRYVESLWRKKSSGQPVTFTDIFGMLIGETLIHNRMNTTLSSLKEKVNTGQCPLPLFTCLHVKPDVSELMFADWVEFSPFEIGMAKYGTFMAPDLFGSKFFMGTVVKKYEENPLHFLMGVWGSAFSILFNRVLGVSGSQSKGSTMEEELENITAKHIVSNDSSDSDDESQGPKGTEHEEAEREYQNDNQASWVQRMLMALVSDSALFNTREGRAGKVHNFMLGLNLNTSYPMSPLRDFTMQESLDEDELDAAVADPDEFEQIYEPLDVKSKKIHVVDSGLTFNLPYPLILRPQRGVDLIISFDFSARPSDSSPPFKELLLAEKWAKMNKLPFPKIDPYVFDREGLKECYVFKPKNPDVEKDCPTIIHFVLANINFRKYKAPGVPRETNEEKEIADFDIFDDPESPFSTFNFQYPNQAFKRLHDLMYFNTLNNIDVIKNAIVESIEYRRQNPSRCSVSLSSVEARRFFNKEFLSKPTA
Put plainly: Inhibitory activity against cPLA2 (cytosolic Phospholipase A2) by measuring the calcium ionophore A-23,187-induced arachidonic acid release from bovine platelets. The class given is functional. Put shortly:
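Intact bovine platelets stimulated with calcium ionophore A23187 in the presence of ETYA, which blocks arachidonic acid metabolism. Compound or solvent control was added to ETYA, then platelet suspension and CaCl2 at 37 °C. Released arachidonic acid was measured by HPLC/UV. IC50 was read graphically as the mean of at least two independent experiments. Platelets were stored at +4 °C and used within 36 h of isolation.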

Assay [3] relates to Cytosolic phospholipase A2 (Bos taurus). The assay is described as follows: Inhibitory activity against cPLA2 (cytosolic Phospholipase A2) by measuring the calcium ionophore A-23,187-induced arachidonic acid release from bovine platelets at a compound conc of 33 uM.

The structures appear in SMILES notation.

In the assay listed under Bos taurus, `CCCCCCCCCCCCCCCCCC(=O)c1c(CCC(=O)O)[nH]c2ccccc12` yielded a Lysis of 0%. The IC50 result in assay [1] is given as “Not Active”.

The compound `CCCCCCCCCCCC(=O)c1c(C(=O)O)n(C)c2cccc(Cl)c12` registered a Lysis in the assay filed under Bos taurus of 50%. Also, the IC50 in assay [2] was determined as 9 µM.

Compound `CCCCCCCCCCCC(=O)c1c(C)c(C)n(C)c1C(=O)O` came in with a Lysis in the assay listed under Bos taurus of 0%. Further, the IC50 in assay [2] came to 11 µM.

Consider `CCCCCCCCCCCC(=O)c1c(C(=O)O)n(C)c2ccccc12`, for which the Lysis in the assay filed under Bos taurus stood at 0%. Also, in assay [2], the IC50 came out at 8 µM.

Take `CCCCCCCCCCCCCCCCNC(=O)C1CCCN1` (configuration not stated): the Lysis in the assay listed under Bos taurus worked out at 0%. Besides, the IC50 in assay [2] was determined as 13 µM.

Take `CCCCCCCCCCOc1ccc(CC(=O)c2c(C(=O)O)n(C)c3ccccc23)cc1`: the Lysis in the assay listed under Bos taurus was 38%. The IC50 in assay [2] stood at 7 µM.

`CCCCCCCCCCCC(=O)c1c(C(=O)O)n(CCOc2ccc(C(=O)O)cc2)c2ccccc12` registered a Lysis in the assay filed under Bos taurus of 0%. Also, the IC50 in assay [2] was determined as 0.5 µM.

As for `CCCCCCCCCCOc1ccccc1CCC(=O)c1c(C(=O)O)n(C)c2ccccc12`, in the assay listed under Bos taurus, the Lysis came out at 34%. In assay [2], the IC50 came out at 34 µM.

Regarding `CCCCCCCCCCCC(=O)c1c(C(=O)O)n(C)c2ccc(O)cc12`, in the assay listed under Bos taurus, the Lysis was found to be 0%. Besides, the IC50 in assay [2] is 10 µM.

Turning to `CCCCCCCCCCCCCCCCCC(=O)c1c(C(=O)O)n(CCCCCCC)c2ccccc12`, in the assay filed under Bos taurus, the Lysis is recorded as 16%. The IC50 in assay [2] is over 10 µM.

As for `CCCCCCCCCCCC(=O)c1c(C(=O)O)n(C)c2cc(Cl)ccc12`, the Lysis in the assay listed under Bos taurus amounted to 26%. Further, the IC50 in assay [2] stood at 9 µM.

Take `CCCCCCCCCCCCCCCCCC(=O)c1c(CCC(=O)O)n(C)c2ccccc12`: the Lysis in the assay filed under Bos taurus amounted to 0%. In addition, in assay [1], the IC50 entry was “Not Active”.

Regarding `CCCCCCCCCCCC(=O)c1c(C(=O)O)n(Cc2ccc(/C=C/C(=O)O)cc2)c2ccccc12`, in the assay filed under Bos taurus, the Lysis is on record as 0%. In assay [2], the IC50 is 4.1 µM.

As to `CCCCCCCCCCCCCCCCCC(=O)c1c(C(=O)O)n(CCCCCCCC)c2ccccc12`, the Lysis in the assay filed under Bos taurus was 0%.

In the case of `CCCCCCCCCCOc1cccc(CCC(=O)c2c(C(=O)O)n(C)c3ccccc23)c1`, in the assay filed under Bos taurus, the Lysis was 14%. The IC50 in assay [2] stood at 11 µM.

In the case of `CCCCCCCCCCCC(=O)c1c(C(=O)O)n(C)c2ccc([N+](=O)[O-])cc12`, the Lysis in the assay filed under Bos taurus is recorded as 10%. In addition, in assay [2], the IC50 was 10 µM.

In the case of `CCCCCCCCCCCC(=O)c1c(C(=O)O)n(CCCCCCCCC(=O)O)c2ccccc12`, in the assay filed under Bos taurus, the Lysis is 0%. In assay [2], the IC50 came to 1.6 µM.

In the assay listed under Bos taurus, `CCCCCCCCCCCC(=O)c1c(C(=O)O)n(CCCCCCC(=O)O)c2ccccc12` came in with a Lysis of 0%. For the same compound, the IC50 in assay [2] stood at 3 µM.

In the case of `CCCCCCCCCCCC(=O)c1c(C(=O)O)n(CCCCCC(=O)O)c2ccccc12`, the Lysis in the assay listed under Bos taurus is on record as 0%. Moreover, the IC50 in assay [2] amounted to 8 µM.

Take `CCCCC/C=C\C/C=C\C/C=C\C/C=C\CCCC(=O)C(F)(F)F` [ARACHIDONYL TRIFLUOROMETHYLKETONE]: in the assay listed under Bos taurus, the Lysis turned out to be 31%. The IC50 in assay [2] stood at 11 µM.

`CCCCCCCCCCCC(=O)c1c(C(=O)O)n(Cc2cccc(/C=C/C(=O)O)c2)c2ccccc12` registered a Lysis in the assay listed under Bos taurus of 0%. In addition, the IC50 in assay [2] amounted to 5.3 µM.

In turn, `CCCCCCCCCCCC(=O)c1c(C(=O)O)n(CCOc2cccc(CC(=O)O)c2)c2ccccc12` returned a Lysis in the assay filed under Bos taurus of 0%.

The compound `CCCCCCCCCCCC(=O)c1c(C(=O)O)n(C)c2ccc(OC)cc12` displayed a Lysis in the assay listed under Bos taurus of 0%. In addition, the IC50 in assay [2] is 8 µM.

In the assay listed under Bos taurus, `CCCCCCCCCC(=O)c1c(C(=O)O)n(C)c2ccccc12` gave a Lysis of 0%. In addition, in assay [2], the IC50 is 18 µM.

Turning to `CCCCCCCCCCCC(=O)c1c(C(=O)O)n(C)c2ccc(F)cc12`, in the assay filed under Bos taurus, the Lysis was found to be 0%. In assay [2], the IC50 was found to be 11 µM.

For the compound `CCCCCCCCCCCC(=O)c1c(C(=O)O)n(C)c2ccc(Cl)cc12`, the Lysis in the assay filed under Bos taurus was 14%. In addition, the IC50 in assay [2] was found to be 8 µM.

In the assay listed under Bos taurus, `CCCCCCCCCCCC(=O)c1c(C(=O)O)n(CCOc2cccc(C(=O)O)c2)c2ccccc12` had a Lysis of 0%. Besides, in assay [2], the IC50 was determined as 1.9 µM.

Turning to `CCCCCCCCCCCC(=O)c1c(C(=O)O)n(CC(=O)O)c2ccccc12`, the Lysis in the assay listed under Bos taurus is given as 0%. Besides, the IC50 in assay [2] was over 33 µM. Moreover, the inhibition in assay [3] was determined as 39%.

For the compound `CCCCCCCCCCCCOc1ccccc1C(=O)c1c(C(=O)O)n(C)c2ccccc12`, the Lysis in the assay listed under Bos taurus is reported as 60%.

For `CCCCCCCCCCCC(=O)c1c(C(=O)O)n(CCCCCCCCCCC(=O)O)c2ccccc12`, the Lysis in the assay filed under Bos taurus worked out at 0%. In addition, the IC50 in assay [2] amounted to 1.4 µM.

Compound `CCCCCCCCCCOc1cccc(CC(=O)c2c(C(=O)O)n(C)c3ccccc23)c1` registered a Lysis in the assay filed under Bos taurus of 21%. In addition, the IC50 in assay [2] is 10 µM.

Compound `CCCCCCCCCCCCCCCCCC(=O)c1c(C(=O)O)n(CCCCCCCCCCCC)c2ccccc12` showed a Lysis in the assay listed under Bos taurus of 0%.

In the assay filed under Bos taurus, `CCCCCCCCCCCC(=O)c1c(C(=O)O)n(Cc2cccc(CCC(=O)O)c2)c2ccccc12` came in with a Lysis of 0%. In addition, the IC50 in assay [2] stood at 4.3 µM.

`CCCCCCCCCCCCCCCCCC(=O)c1c(CC(=O)O)[nH]c2ccccc12` registered a Lysis in the assay listed under Bos taurus of 0%. The IC50 entry in assay [1] is given as “Not Active”.

In the assay filed under Bos taurus, `CCCCCCCCCCCCOc1ccc(C(=O)c2c(C(=O)O)n(C)c3ccccc23)cc1` came in with a Lysis of 19%. For the same compound, the IC50 in assay [2] came to 7 µM.

Consider `CCCCCCCCCCCC(=O)c1c(C(=O)O)n(CCOc2ccc(CC(=O)O)cc2)c2ccccc12`, for which, in the assay listed under Bos taurus, the Lysis was determined as 0%.

Compound `CCCCCCCCCCCC(=O)c1c(C(=O)O)n(Cc2ccc(CCC(=O)O)cc2)c2ccccc12` displayed a Lysis in the assay filed under Bos taurus of 0%. Also, in assay [2], the IC50 is 4 µM.

As to `CCCCCCCCCCCCCCCCCC(=O)c1c(C(=O)O)n(CCCCCC)c2ccccc12`, the Lysis in the assay listed under Bos taurus was determined as 27%. The IC50 in assay [2] was 9 µM.

Take `CCCCCCCCCCCCCCCCCC(=O)c1c(C(=O)O)n(C)c2ccccc12`: in the assay listed under Bos taurus, the Lysis stood at 0%. In addition, the IC50 in assay [2] was determined as 8 µM.

Compound `CCCCCCCCCCCCCCCCCC(=O)c1c(C(=O)O)[nH]c2ccccc12` had a Lysis in the assay filed under Bos taurus of 0%. In addition, the IC50 entry in assay [1] is listed as “Not Active”.

`CCCCCCCCCCCCCC(=O)c1c(C(=O)O)n(C)c2ccccc12`: the Lysis in the assay listed under Bos taurus is listed as 0%. In addition, the IC50 in assay [2] was found to be 8 µM.

`CCCCCCCCCCCCCCCCCC(=O)c1c(CC(=O)O)n(C)c2ccccc12`: the Lysis in the assay listed under Bos taurus is 0%. Moreover, the IC50 in assay [2] is over 33 µM.

In turn, `CCCCCCCCCCCCOc1cccc(C(=O)c2c(C(=O)O)n(C)c3ccccc23)c1` showed a Lysis in the assay listed under Bos taurus of 26%. Also, in assay [2], the 50% inhibitory concentration (IC50) is 7 µM.

In the assay filed under Bos taurus, `CCCCCCCCCCCCCCCCCC(=O)c1c(C(=O)OCC)n(C)c2ccccc12` showed a Lysis of 0%. In addition, in assay [1], the IC50 result was “Not Active”.

Compound `CCCCCCCC(=O)c1c(C(=O)O)n(C)c2ccccc12` registered a Lysis in the assay filed under Bos taurus of 0%. Also, the IC50 in assay [2] is over 33 µM. Besides, the inhibition in assay [3] was determined as 30%.

In turn, `CCCCCCCCCCCCCCCCCCc1c(C(=O)O)n(C)c2ccccc12` had a Lysis in the assay filed under Bos taurus of 0%. The IC50 result in assay [1] was “Not Active”.

Turning to `CCCCCCCCCCOc1ccc(CCC(=O)c2c(C(=O)O)n(C)c3ccccc23)cc1`, the Lysis in the assay listed under Bos taurus turned out to be 0%. Besides, the IC50 in assay [2] stood at 10 µM.

With `CCCCCCCCCCCC(=O)c1c(C(=O)O)n(CCCCCCCC(=O)O)c2ccccc12`, the Lysis in the assay filed under Bos taurus is on record as 0%. Further, the IC50 in assay [2] amounted to 1.6 µM.

As to `CCCCCCCCCCOc1ccccc1CC(=O)c1c(C(=O)O)n(C)c2ccccc12`, the Lysis in the assay listed under Bos taurus stood at 37%. In addition, the IC50 in assay [2] came to 7 µM.

Compound `CCCCCCCCCCCCCCCCCC(=O)c1c(C(=O)O)n(CCCCCCCC(=O)O)c2ccccc12` had a Lysis in the assay listed under Bos taurus of 69%. Further, in assay [2], the IC50 stood at 1.4 µM.
